Assay [1] deals with T1, Inosine-5'-monophosphate dehydrogenase (IMPDH) (Homo sapiens) (UniProt P20839+P12268). Description: (§1) Compound was tested for its inhibition against IMPDH from human myelogenous leukemia in K562 cells. Type of assay: functional, cell-based. To be noted: concentration not given here. The method, boiled down:
(§2)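 Log-phase K562 cells (1 × 10⁶ cells/mL) were given 10 µM agent or saline for 2 h at 37 °C. They were then washed and lysed in Tris-HCl pH 7.4/NaCl/MgCl₂/0.5% NP-40/aprotinin, and the 13000g supernatant served as enzyme. The reaction ran 30 min at 37 °C, stopped by heating at 95 °C for 1 min. Radioactivity was trapped in KOH and counted by scintillation, giving nmol XMP/mg protein/h and % inhibition against saline.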

Assay [2] relates to K562. Kind of assay: Compound was tested for its influence on the GTP (guanosine triphosphate) ribonucleotide level in K562 cells. It is filed as functional, Homo sapiens. The method in brief:
(§3)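 K562 cells in culture (1 × 10⁷) were incubated with 10 µM agent or saline for 2 h at 37 °C, then washed with cold saline. Extraction used cold 10% trichloroacetic acid, followed by neutralisation with 0.5 M tri-n-octylamine in freon. Nucleotides were measured by HPLC on a strong anion-exchange (SAX) column, with levels in nmol/g and % of saline control.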

For assay [3], the system named is K562. Description: (§4) Compound was tested for antiproliferative activity against K562, human erythroid leukemia. It is filed as functional, cell-based. The method in brief:
(§5)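 Exponentially growing cells were seeded at 1 × 10⁵ cells/mL in growth medium and exposed to various compound concentrations for 96 h at 37 °C. Viability was read by MTT. Growth at each concentration was taken as % of untreated controls, and IC50 (concentration reducing viability by 50%) was derived by linear regression.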

For the next assay, the system named is HT-29. Description: Compound was tested for antiproliferative activity against HT29, human colon adenocarcinoma. Type of assay: functional, cell-based. The method in brief:
(§6)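 Exponentially growing solid-tumour-derived cells were seeded at 5 × 10⁴ cells/mL and left to adhere for 16 h before drug addition, across a range of concentrations. Growth was expressed as % of untreated controls, and IC50 (concentration reducing cell viability by 50%) was obtained by linear regression.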

Assay [4] relates to CCRF-SB. Description: (§7) Compound was tested for antiproliferative activity against CCRF-SB, human acute B-lymphoblastic leukemia. Type of assay: functional, cell-based. The method in brief:
as §5

The next assay deals with WIL2-NS. Kind of assay: Compound was tested for antiproliferative activity against Wil2-NS, human splenic lymphoblastoid cells. Type of assay: functional, cell-based. The method, boiled down: as §5
Assay [5] deals with K562. Description: Compound was tested for its influence on the GDP (guanosine diphosphate) ribonucleotide level in K562 cells. It is filed as functional, Homo sapiens. The method, boiled down: as §3
Assay [6] has as its system CHO-K1. Description: Compound was tested for antiproliferative activity against CHO-K1, Chinese hamster ovary. Type of assay: functional, cell-based. To be noted: Cricetulus griseus. The method, boiled down: as §6
The test system of assay [7] is CCRF-CEM. Description: (§8) Compound was tested for antiproliferative activity against CCRF-CEM, human acute T-lymphoblastic leukemia. Type of assay: functional, cell-based. The method in brief:
as §5

Assay [8] concerns K562. Description: Compound was tested for its influence on the GMP (guanosine monophosphate) ribonucleotide level in K562 cells. It is filed as functional, Homo sapiens. The method in brief:
as §3

The subject of assay [9] is MOLT-4. Kind of assay: (§9) Compound was tested for antiproliferative activity against MOLT-4, human acute T-lymphoblastic leukemia. Type of assay: functional, cell-based. The method, boiled down:
as §5

The next assay concerns Raji. Kind of assay: Compound was tested for antiproliferative activity against Raji, human Burkitt lymphoma. Type of assay: functional, cell-based. The method, boiled down:
as §5

The test system of assay [10] is K562. Kind of assay: Compound was tested for its influence on the IMP (Inosine 5`-monophosphate) ribonucleotide level of K562 cells in culture. It is filed as functional, Homo sapiens. The method, boiled down: as §3
The test system of the next assay is HeLa. Kind of assay: Compound was tested for antiproliferative activity against HeLa, human cervix carcinoma. Type of assay: functional, cell-based. The method, boiled down: as §6
The test system of a further assay is ACHN. Description: Compound was tested for antiproliferative activity against ACHN, human renal adenocarcinoma. Type of assay: functional, cell-based. The method in brief:
as §6

For assay [11], the system named is L1210. Description: (§10) Compound was tested for antiproliferative activity against L1210, murine lymphocytic leukemia. Type of assay: functional, cell-based. Particulars: Mus musculus. The method in brief: as §5
In another assay the test system is 5637. Kind of assay: Compound was tested for antiproliferative activity against 5637, human bladder carcinoma cell line. Type of assay: functional, cell-based. The method, boiled down: as §6
Assay [12] has as its target T1, Inosine-5'-monophosphate dehydrogenase (IMPDH) (Homo sapiens). Description: Compound was tested for its effect on IMPDH (Inosine 5`-monophosphate dehydrogenase) activity in K562 cells. Type of assay: functional, cell-based. Particulars: scale: (nM of XMP formed) hr-1. The method in brief:
as §2

In assay [13] the test system is K562. Description: Compound was tested for its influence on the IMP (Inosine 5`-monophosphate) ribonucleotide level in K562 cells. It is filed as functional, Homo sapiens. The method, boiled down:
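K562 cells (1 × 10⁷) given 10 µM agent or saline for 2 h at 37 °C, washed in cold saline, extracted with cold 10% trichloroacetic acid, neutralized with 0.5 M tri-n-octylamine in freon; IMP measured by strong anion-exchange HPLC, reported as percent of saline control (control in nmol/g).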

Assay [14] has as its system L1210. The description is as §10. Type of assay: functional, cell-based. Particulars: Mus musculus. The method, boiled down:
(§11)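 Suspension leukemia/lymphoma cells in exponential growth resuspended at 1 × 10⁵ cells/mL in growth medium with various compound concentrations; viability read by MTT after 96 h at 37 °C. Growth given as percentage of untreated controls; IC50 (concentration reducing viability 50%) from linear regression.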
This is another data set of the same source.

The subject of assay [15] is MOLT-4. The description is as §9. It is filed as functional, cell-based. The method in brief: as §11
This is another data set of the same source.

The subject of assay [16] is CCRF-CEM. The description is as §8. Type of assay: functional, cell-based. The method, boiled down:
as §11
This is another data set of the same source.

Assay [17] deals with CHO-K1. Description: Compound was tested for antiproliferative activity against CHO-K1, Chinese hamster ovary cells. It is filed as functional, cell-based. Particulars: Cricetulus griseus. The method in brief:
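Solid tumor-derived adherent cells seeded at 5 × 10⁴ cells/mL in exponential growth, allowed 16 h to attach before drug addition; viability by MTT method. Growth expressed as percent of untreated controls, IC50 obtained by linear regression.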

In assay [18] the target is T1, Inosine-5'-monophosphate dehydrogenase (IMPDH) (Homo sapiens). The assay is described as §1. Type of assay: functional, cell-based. To be noted: concentration not given here. The source holds these as a separate data set.
Assay [19] has the same target. Description: Compound was tested for its effect on IMPDH (Inosine 5`-monophosphate dehydrogenase) activity in K562 cells in culture. Type of assay: functional, cell-based. Particulars: scale: (nM of XMP formed) hr-1.
Assay [20] relates to CCRF-SB. Described as §7. It is filed as functional, cell-based. The method, boiled down:
as §11
This is another data set of the same source.

The test system of assay [21] is K562. The description is as §4. It is filed as functional, cell-based. The method in brief: as §11
The source holds these as a separate data set.

The target of assay [22] is T1, Inosine-5'-monophosphate dehydrogenase (IMPDH) (Homo sapiens). Description: Compound was tested for its effect on IMPDH (Inosine 5`-monophosphate dehydrogenase) activity of K562 cells in culture. Particulars: scale: (nM of XMP formed) hr-1. It is filed as functional, cell-based.
For assay [23] the target is unchanged. Description: Compound was tested for its inhibition against IMPDH from human myelogenous leukemia K562 cells in culture. It is filed as functional, cell-based. To be noted: concentration not given here.

A value given as a limit tells only on which side of the number the result lay.

T1 sequence (P20839 whole entry, looked up, other chains not shown): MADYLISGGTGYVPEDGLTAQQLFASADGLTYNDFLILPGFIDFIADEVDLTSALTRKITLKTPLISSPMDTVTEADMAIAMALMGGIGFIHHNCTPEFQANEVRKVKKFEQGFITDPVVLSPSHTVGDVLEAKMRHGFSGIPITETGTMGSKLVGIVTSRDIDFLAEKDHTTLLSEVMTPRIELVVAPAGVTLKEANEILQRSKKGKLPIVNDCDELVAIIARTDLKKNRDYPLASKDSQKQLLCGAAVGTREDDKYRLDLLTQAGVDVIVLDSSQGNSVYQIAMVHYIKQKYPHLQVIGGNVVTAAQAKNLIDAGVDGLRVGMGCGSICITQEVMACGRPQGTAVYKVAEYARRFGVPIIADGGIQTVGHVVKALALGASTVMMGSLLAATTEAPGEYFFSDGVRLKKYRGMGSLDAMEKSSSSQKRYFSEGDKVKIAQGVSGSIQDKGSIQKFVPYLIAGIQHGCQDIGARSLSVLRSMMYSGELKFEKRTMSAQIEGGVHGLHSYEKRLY

Broadly, the inhibition is how much of the control response was suppressed. As usually defined, the IC50 is the midpoint of a concentration-inhibition curve. With `NC(=O)c1c[se]c([C@@H]2O[C@H](CO)[C@@H](O)[C@H]2O)n1`, the inhibition in [1] was found to be 80%. The Control stood at 50% with K562 [2], 59% in the assay on K562 [5], 0% in the assay with K562 [8] and 1043% in the assay on K562 [10]. For the same molecule, the IC50 with K562 [3] is 0.5 µM; with HT-29, 7.7 µM; in the assay with CCRF-SB [4], 1.5 µM; in the assay with WIL2-NS, 1.2 µM; with CHO-K1 [6] it was 0.6 µM; in the assay on CCRF-CEM [7], 1.2 µM. Moreover, the IC50 with MOLT-4 [9] was determined as 0.6 µM; with Raji it was 1.6 µM; with HeLa it was 7.9 µM; in the assay on ACHN, 13.8 µM; in the assay on L1210 [11], 0.5 µM; in the assay on 5637 it was 2.3 µM. In addition, the IMPDH activity in [12] was 1.01.

Molecule `NC(=O)c1c[se]c([C@@H]2O[C@H](CO)[C@@H](O)[C@H]2O)c1` returned an inhibition in [1] of 76%. For the same molecule, the Control turned out to be 42% with K562 [2], 61% in the assay with K562 [5], 0% in the assay with K562 [8] and 1464% in the assay with K562 [13]. Also, the IC50 in the assay on K562 [3] is 0.45 µM; in the assay on HT-29, 3.5 µM; in the assay with CCRF-SB [4] it was 0.9 µM; with WIL2-NS it was 0.7 µM; with CHO-K1 [6] it was 2.9 µM; in the assay on CCRF-CEM [7] it was 0.3 µM. The IC50 in the assay with MOLT-4 [9] worked out at 0.3 µM; with Raji, 0.9 µM; in the assay on HeLa, 6.4 µM; in the assay on ACHN it was 9.9 µM; with L1210 [11], 0.3 µM; with 5637 it was 1.2 µM. In assay [12], this molecule displayed an IMPDH activity of 1.06.

For `NC(=O)c1csc([C@@H]2O[C@H](CO)[C@@H](O)[C@H]2O)c1`, the Control in the assay with K562 [2] worked out at 60%; in the assay on K562 [5], 66%; in the assay with K562 [8] it was 0%; with K562 [13], 703%. For the same molecule, the IC50 came out at 1.7 µM in the assay on L1210 [14]; 2.9 µM with MOLT-4 [15]; 2.3 µM with K562 [3]; 40 µM in the assay on HT-29; 3.5 µM in the assay on CCRF-CEM [16]; 6.4 µM in the assay on CCRF-SB [4]. Also, the IC50 in the assay on WIL2-NS was determined as 5.8 µM; with CHO-K1 [17], 55 µM; in the assay with Raji, 8.7 µM; in the assay with HeLa, 90 µM; in the assay with ACHN it was 79 µM; with 5637, 17 µM. The molecule also registered an inhibition in assay [18] of 52%. The IMPDH activity in assay [19] was determined as 2.62.

`NC(=O)c1csc([C@@H]2O[C@H](CO)[C@@H](O)[C@H]2O)n1` [TIAZOFURIN]: the IC50 in the assay with CCRF-SB [20] was determined as 7.5 µM; in the assay on K562 [21], 2.5 µM; with L1210 [14], 2.9 µM; in the assay on MOLT-4 [15], 5.2 µM; in the assay on HT-29, 100 µM; with CCRF-CEM [16] it was 10 µM. In addition, the IC50 is 5.7 µM in the assay with WIL2-NS; 6.4 µM in the assay on CHO-K1 [17]; 8.2 µM with Raji; 100 µM in the assay with HeLa; above 100 µM in the assay with ACHN; 24 µM in the assay with 5637. Moreover, the Control was determined as 55% in the assay on K562 [2], 89% with K562 [5], 0% in the assay with K562 [8] and 1033% in the assay on K562 [13]. Further, the IMPDH activity in [22] turned out to be 2.07. The molecule also registered an inhibition in [23] of 59%.

(Values after ChEMBL document CHEMBL1130047, “Synthesis, structure, and antiproliferative activity of selenophenfurin, an inosine 5'-monophosphate dehydrogenase inhibitor analogue of selenazofurin” (J Med Chem, 1997).)
